Results as given in the EternaBench riboswitch data.

Tested on: MS2 coat protein
Test: apparent Kd, MS2 coat protein; higher = weaker binding; RNA-MaP array; theophylline 2 mM where present
Summary of the method: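 Stalled E. coli RNA polymerase produced the designs on Illumina sequencing-chip clusters. SNAP-549-labelled MS2 coat protein was added from 0.7 or 1.5 nM, doubling to 3 µM, without and then with constant ligand, in 100 mM Tris-HCl pH 7.5, 80 mM KCl, 4 mM MgCl2, BSA, DTT, yeast tRNA and Tween-20. The apparent Kd is the median of filtered per-cluster fits of green signal normalised to red-channel RNA signal and control-cluster median Fmax.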

[1] = designed as: OFF switch for theophylline, no ligand
[2] = ligand present: theophylline, designed as: OFF switch for theophylline
[3] = designed as: ON switch for theophylline, no ligand
[4] = ligand present: theophylline, designed as: ON switch for theophylline

Sequence	apparent Kd [1] [nM]	apparent Kd [2] [nM]	apparent Kd [3] [nM]	apparent Kd [4] [nM]
ACGUCCGGAUUAAUCGUGGGCAUGGUCGAUACCAGUAUUUUAAUCUACCCUUGGCAGCGACAUGAGGAUCACCCAUGUGCGAUGA	16.7	30.9		
ACUAGUUGUGCAGAUACCAGACAUGAGGAUCACCCAUGUUUGGGAUCUUCGGAUCUUCCUGUCCCUUGGCAGCUGUACAUCUAGA	85	22.5		
ACUCUGUCGGGUGAUACCAGCCUCGGCACAUCUCGCGCCGAACAUGAGGAUCACCCAUGUGGCCCUUGGCAGCACAUGACAAAUC			328	83.1
AGAUUACAUGUUUUAAUACGGAAAACUGAUACCAGUGUAUCUAUUCACCCUUGGCAGCAGCAACAUGAGGAUCACCCAUGUAUUA			19.2	19.2
AGCAUGUUAGCAGAUACCAGACGUUUUAUGAUCCAUGUAACAUGAGGAUCACCCAUGUAAGUCCCUUGGCAGCUGAAAUAAUGCA			155	301
AGCGAGAUCCGUGAUACCAGCUACAUGAGGAUCACCCAUGUGAGCGCGAAAGUGCUGUGUAGCCCUUGGCAGCACAGUGGAUCUC	10	43.2		
AGCGAUAUGCAUGAUACCAGCUACAUGAGGAUCACCCAUGUACGUCAGUAAUGACUGUGUAGCCCUUGGCAGCAUAGAGCAUGUA	25.5	33		
AGCGAUAUGCAUGAUACCAGCUACAUGAGGAUCACCCAUGUGCGUCAGAAAUGACUGUGUAGCCCUUGGCAGCAUAGAGCAUGUA	37.4	73.6		
AGCGGAACGGAAGGGUCCCGAAAUUGUGAUACCAGCCUUGAAUCCGGCCCUUGGCAGCACAUGAGGAUCACCCAUGUACUGCGGU	13	45		
AGUACUCGAACGGAUACCAGCCGGACAUGAGGAUCACCCAUGUCCUACCAUGUCUCGGUUGGCCCUUGGCAGCCGUUCGUGUACA			83.4	234
AGUGUUAUAACUGAUACCAGACUUUUGCUUAUACAUGAGGAUCACCCAUGUAAAAUGGUUGUCCCUUGGCAGCAGAAGUUACACA			69.1	327
AUAGUCUAGAGUGAUACCAGACUACAUGAGGAUCACCCAUGUAUCUUUUGGUUAUCAUGUGUCCCUUGGCAGCACGCAUGUAUAG	10.1	24.5		
AUAUGAUCAUAGGAUACCAGAAAUGGUAUUCCUUUAUUUCUUACAUGAGGAUCACCCAUGUUCCCUUGGCAGCUUAUGAUCAUAU	126	115		
AUAUGAUCAUGUGAUACCAGAAAUGGUAUUCCUCGCUGGAUUACAUGAGGAUCACCCAUGUUCCCUUGGCAGCAUAUGAUCAUAU	21.4	269		
AUCGUACCUGAUGAUACCAGCAAGUGAUCAUAACAUGAGGAUCACCCAUGUAAUCAGUGAUGCCCUUGGCAGCAUAGUCGAUACA			164	99.8
AUCGUACCUGGUGAUACCAGCAAGUGAUUAUAACAUGAGGAUCACCCAUGUAAUCAGUGAUGCCCUUGGCAGCAUAAUCGGUACA			26.3	21.3
AUGUCGUUGAAUAUAGCGGCUUGGUGUGAUACCAGAAUGAUCUAAUUCCCUUGGCAGCAUUACAUGAGGAUCACCCAUGUUUAGG			25.2	29.2
AUUCAUAAUUGGGUAAAUGGAUAGAGUGAUACCAGUCAUAUACAUGACCCUUGGCAGCACAAGGACAUGAGGAUCACCCAUGUCA			24.2	16.3
CAGAGCUACCGGGAUACCAGAAAUGGUAUUCCUUAAUUUCUUACAUGAGGAUCACCCAUGUUCCCUUGGCAGCUUGGUAGCUCUG	86.4	385		
CAGCACAUGAGGAUCACCCAUGUGAGGGAUACCAGCUCAGGCGUGGGCCCUUGGCAGCUCUCUGGCUGACGAAAGUCAGCCUGUG			13.2	16.7
CAUACUUUAGUAUGUUAUGUGGACAGUGAUACCAGAUACGAAAGUAUCCCUUGGCAGCACAACAUGAGGAUCACCCAUGUAUUUU			23	13.6
CAUGGGUGGGUGCUGCCACCCAUUGGUGAUACCAGCAUCGAAAGAUGCCCUUGGCAGCACCAACAUGAGGAUCACCCAUGUAAUA			118	320
